Data from ChEMBL document CHEMBL1149289, “Synthesis and antibacterial activity of new poly-S-lysine-porphyrin conjugates” (J Med Chem, 2004).

What was measured:
[1] = test system: Escherichia coli; assay: Drug uptake per mg of protein in Escherichia coli O4 at 10 uM after 10 mins; assay type: ADME, organism-based; conditions: in vivo
In short: (§1)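 Bacterial suspensions (10^8 to 10^9 cells/mL in PBS) were incubated with porphyrin for 10 min in the dark at room temperature, then centrifuged. The pellet was digested in 2% aqueous SDS. Porphyrin was quantified by spectrofluorimetry and cell protein by modified Lowry assay (BSA standard). Uptake is given as nmol per mg cell protein.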

[2] = Photostability after irradiation with white light at the fluence rate of 50 mW/cm2 for 20 mins; assay type: ADME; conditions: read-out: Stability
[3] = test system: Staphylococcus aureus; assay: Drug uptake per mg of protein in methicillin-resistant Staphylococcus aureus 110 at 10 uM after 10 mins; assay type: ADME, organism-based; conditions: in vivo; in short: as §1
[4] = test system: Staphylococcus aureus; assay: Drug uptake per mg of protein in Staphylococcus aureus ATCC 25923 at 0.5 uM after 10 mins; assay type: ADME, organism-based; conditions: in vivo; in short: as §1
[5] = Photostability after irradiation with white light at the fluence rate of 50 mW/cm2 for 30 mins; assay type: ADME; conditions: read-out: Stability
[6] = test system: Staphylococcus aureus; assay: Logarithmic survival of methicillin-resistant Staphylococcus aureus 110 at 0.5 uM after 10 mins and irradiated with white light at the fluence rate of 50 mW/cm2 for 30 mins relative to control; assay type: functional; conditions: light or radiation study
In short: (§2)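 MRSA 110 grown aerobically at 37 °C on BHA. Stationary-phase cells were taken into BHI, washed twice in PBS and diluted to OD650 ~0.7 (10^8 to 10^9 cells/mL). Suspensions were held with photosensitizer for 10 min in the dark at room temperature, then given white light for 30 min. Cells were serially diluted, plated on BHA and counted after 16–20 h at 37 °C. Survival = cfu ÷ cfu of photosensitizer-free controls.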

[7] = test system: Staphylococcus aureus; assay: Logarithmic survival of Staphylococcus aureus ATCC 25923 at 0.1 uM after 10 mins and irradiated with white light at the fluence rate of 50 mW/cm2 for 1 min relative to control; assay type: functional; conditions: ATCC 25923, light or radiation study
In short: (§3)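 S. aureus ATCC 25923 or MRSA 110 (PBS-washed, 10^8 to 10^9 cells/mL) were incubated with 0.1 μM photosensitizer for 10 min in the dark at room temperature. They were then irradiated with white light at 50 mW/cm² for varying times up to 30 min. Survival was read as cfu on BHA and divided by cfu of controls without photosensitizer.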

[8] = test system: Staphylococcus aureus; assay: Logarithmic survival of Staphylococcus aureus ATCC 25923 at 0.1 uM after 10 mins and irradiated with white light at the fluence rate of 50 mW/cm2 for 10 mins relative to control; assay type: functional; conditions: ATCC 25923, light or radiation study; in short: as §3
[9] = test system: Staphylococcus aureus; assay: Logarithmic survival of methicillin-resistant Staphylococcus aureus 110 at 0.1 uM after 10 mins and irradiated with white light at the fluence rate of 50 mW/cm2 for 5 mins relative to control; assay type: functional; conditions: light or radiation study; in short: as §3
[10] = test system: Staphylococcus aureus; assay: Logarithmic survival of Staphylococcus aureus ATCC 25923 at 0.1 uM after 10 mins and irradiated with white light at the fluence rate of 50 mW/cm2 relative to control; assay type: functional; conditions: ATCC 25923, light or radiation study; in short: as §3
[11] = test system: Staphylococcus aureus; assay: Logarithmic survival of methicillin-resistant Staphylococcus aureus 110 at 1 uM after 10 mins and irradiated with white light at the fluence rate of 50 mW/cm2 for 30 mins relative to control; assay type: functional; conditions: light or radiation study; in short: as §2
[12] = test system: Staphylococcus aureus; assay: Logarithmic survival of methicillin-resistant Staphylococcus aureus 110 at 0.1 uM after 10 mins and irradiated with white light at the fluence rate of 50 mW/cm2 for 15 mins relative to control; assay type: functional; conditions: light or radiation study; in short: as §3
[13] = test system: Staphylococcus aureus; assay: Logarithmic survival of Staphylococcus aureus ATCC 25923 at 10 uM after 10 mins and irradiated with white light at the fluence rate of 50 mW/cm2 for 30 mins relative to control; assay type: functional; conditions: ATCC 25923, light or radiation study
In short: (§4)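 Strains grown aerobically at 37 °C on brain heart agar; stationary-phase cells washed twice in PBS and adjusted to OD650 ca. 0.7 (10^8 to 10^9 cells/mL). Cells incubated with photosensitizer at various concentrations for 10 min in the dark at room temperature, then irradiated with white light at 50 mW/cm² for 30 min. Survivors counted as cfu on BHA after 16–20 h at 37 °C, expressed relative to no-photosensitizer controls. Dark controls were run without irradiation.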

[14] = test system: Staphylococcus aureus; assay: Drug uptake per mg of protein in Staphylococcus aureus ATCC 25923 at 5 uM after 10 mins; assay type: ADME, organism-based; conditions: in vivo; in short: as §1
[15] = test system: Staphylococcus aureus; assay: Drug uptake per mg of protein in methicillin-resistant Staphylococcus aureus 110 at 2.5 uM after 10 mins; assay type: ADME, organism-based; conditions: in vivo; in short: as §1
[16] = test system: Staphylococcus aureus; assay: Logarithmic survival of Staphylococcus aureus ATCC 25923 at 5 uM after 10 mins and irradiated with white light at the fluence rate of 50 mW/cm2 for 30 mins relative to control; assay type: functional; conditions: ATCC 25923, light or radiation study; in short: as §4
[17] = test system: Staphylococcus aureus; assay: Logarithmic survival of Staphylococcus aureus ATCC 25923 at 0.1 uM after 10 mins and irradiated with white light at the fluence rate of 50 mW/cm2 for 20 mins relative to control; assay type: functional; conditions: ATCC 25923, light or radiation study; in short: as §3
[18] = test system: Staphylococcus aureus; assay: Logarithmic survival of Staphylococcus aureus ATCC 25923 at 0.01 uM after 10 mins and irradiated with white light at the fluence rate of 50 mW/cm2 for 30 mins relative to control; assay type: functional; conditions: ATCC 25923, light or radiation study; in short: as §4
[19] = Photostability after irradiation with white light at the fluence rate of 50 mW/cm2 for 3 mins; assay type: ADME; conditions: read-out: Stability
[20] = test system: Staphylococcus aureus; assay: Logarithmic survival of Staphylococcus aureus ATCC 25923 at 0.1 uM after 10 mins and irradiated with white light at the fluence rate of 50 mW/cm2 for 30 mins relative to control; assay type: functional; conditions: ATCC 25923, light or radiation study; in short: as §3
[21] = test system: Staphylococcus aureus; assay: Logarithmic survival of Staphylococcus aureus ATCC 25923 at 1 uM after 10 mins and irradiated with white light at the fluence rate of 50 mW/cm2 for 30 mins relative to control; assay type: functional; conditions: ATCC 25923, light or radiation study; in short: as §4
[22] = test system: Staphylococcus aureus; assay: Logarithmic survival of methicillin-resistant Staphylococcus aureus 110 at 0.1 uM after 10 mins and irradiated with white light at the fluence rate of 50 mW/cm2 for 1 min relative to control; assay type: functional; conditions: light or radiation study; in short: as §3
[23] = test system: Staphylococcus aureus; assay: Drug uptake per mg of protein in methicillin-resistant Staphylococcus aureus 110 at 1 uM after 10 mins; assay type: ADME, organism-based; conditions: in vivo; in short: as §1
[24] = test system: Escherichia coli; assay: Drug uptake per mg of protein in Escherichia coli O4 at 2.5 uM after 10 mins; assay type: ADME, organism-based; conditions: in vivo; in short: as §1
[25] = test system: Staphylococcus aureus; assay: Antibacterial activity against methicillin-resistant Staphylococcus aureus 110 measured as 4 log decrease in survival; assay type: functional; in short: as §4
[26] = Photostability after irradiation with white light at the fluence rate of 50 mW/cm2 for 10 mins; assay type: ADME; conditions: read-out: Stability
[27] = test system: Staphylococcus aureus; assay: Logarithmic survival of methicillin-resistant Staphylococcus aureus 110 at 10 uM after 10 mins and irradiated with white light at the fluence rate of 50 mW/cm2 for 30 mins relative to control; assay type: functional; conditions: light or radiation study; in short: as §2
[28] = test system: Staphylococcus aureus; assay: Antibacterial activity against Staphylococcus aureus ATCC 25923 measured as 4 log decrease in survival; assay type: functional; in short: as §4
[29] = test system: Staphylococcus aureus; assay: Logarithmic survival of Staphylococcus aureus ATCC 25923 at 0.1 uM after 10 mins and irradiated with white light at the fluence rate of 50 mW/cm2 for 5 mins relative to control; assay type: functional; conditions: ATCC 25923, light or radiation study; in short: as §3
[30] = Photostability after irradiation with white light at the fluence rate of 50 mW/cm2 for 5 mins; assay type: ADME; conditions: read-out: Stability
[31] = test system: Staphylococcus aureus; assay: Logarithmic survival of methicillin-resistant Staphylococcus aureus 110 at 0.1 uM after 10 mins and irradiated with white light at the fluence rate of 50 mW/cm2 for 10 mins relative to control; assay type: functional; conditions: light or radiation study; in short: as §3

SMILES | Drug uptake [1] | remaining at 20 min [2] | Drug uptake [3] | Drug uptake [4] | remaining at 0.5 h [5] | survival at 0.5 µM [6] | survival at 0.1 µM [7] | survival at 0.1 µM [8] | survival at 0.1 µM [9] | survival at 0.1 µM [10] | survival at 1 µM [11] | survival at 0.1 µM [12] | survival at 10 µM [13] | Drug uptake [14] | Drug uptake [15] | survival at 5 µM [16] | survival at 0.1 µM [17] | survival at 0.01 µM [18] | remaining at 0.05 h [19] | survival at 0.1 µM [20] | also measured
C[n+]1ccc(-c2c3nc(c(-c4cc[n+](C)cc4)c4ccc([nH]4)c(-c4cc[n+](C)cc4)c4nc(c(-c5ccc(C(=O)O)cc5)c5ccc2[nH]5)C=C4)C=C3)cc1.[I-].[I-].[I-] | 6.88 nmol/mg | 72% | 18 nmol/mg | 1.88 nmol/mg | 67% | 1.33% | 0.67 | -0.42 | 1.87 | 0.82 | -0.43 | 1.82 | -4.36% | 9.97 nmol/mg | 7.69 nmol/mg | -3.06% | -2.12 | 2 | 86% | 1.87 | survival at 1 µM [21]: -1.32%; survival at 0.1 µM [22]: 1.96; Drug uptake [23]: 5.43 nmol/mg; Drug uptake [24]: 3.47 nmol/mg; Activity [25]: 2.5 µM; remaining at 10 min [26]: 77%; survival at 10 µM [27]: -2.7; Activity [28]: 2.5 µM; survival at 0.1 µM [29]: -0.28; remaining at 5 min [30]: 83%; survival at 0.1 µM [31]: 1.7
O=C(O)c1ccc(-c2c3nc(c(-c4ccncc4)c4ccc([nH]4)c(-c4ccncc4)c4nc(c(-c5ccncc5)c5ccc2[nH]5)C=C4)C=C3)cc1 [PORPHIRIN] | 163 nmol/mg | 90% | 342 nmol/mg | 3.15 nmol/mg | 85% | -1.58% | 1.49 | -2.07 | 1.61 | 1.91 | -2.27 | 0.26 | -4.06% | 81.4 nmol/mg | 47 nmol/mg | -3.73% | -3 | 2 | 97% | -1.7 | survival at 1 µM [21]: -2.7%; survival at 0.1 µM [22]: 1.83; Drug uptake [23]: 15 nmol/mg; Drug uptake [24]: 35.3 nmol/mg; Activity [25]: 1 µM; remaining at 10 min [26]: 94%; survival at 10 µM [27]: -3.35; Activity [28]: 0.25 µM; survival at 0.1 µM [29]: -0.85; remaining at 5 min [30]: 96%; survival at 0.1 µM [31]: 0.98
